From paper PMC9851031 (ACS Omega, 2023)

Key:
Assay type in all cases: in vivo
mice = assay: Antidepressant activity: locomotor activity by actophotometer; settings: for % reduction in locomotor activity / locomotor activity score, after treatment means ± SEM: n = 5, 5 min; for depressant effect (in words): actophotometer, 100 mg/kg
How it was run: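 Actophotometer test in mice. Test compound at 100 mg/kg or diazepam standard was given intraperitoneally. Locomotor activity scores were taken at baseline and after treatment over a 5 min span, n = 5. Percent reduction in locomotor activity was calculated against control. Data are mean ± SEM, analysed by one-way ANOVA with Dunnett's test.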

albino mice = assay: Rotarod neurotoxicity test; settings: doses 30, 100, 300 mg/kg; for neurotoxicity minimum dose: i.p. in mice
How it was run: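 Albino mice of either sex, housed five per cage on a 12 h light/dark cycle and fasted overnight, were first trained to balance on a 3.2 cm diameter rod turning at 6 rpm. Trained mice then received test compound i.p. in PEG-200 at 30, 100 or 300 mg/kg. Neurotoxicity was scored as failure to stay on the rod for at least 1 min in each of three successive trials.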

Swiss albino mice = assay: Acute toxicity; settings: for number of animals dead/tot number of animals tested: i.p., observed 24 h
How it was run: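 Albino mice, five per cage, on a 12 h light/dark cycle, fasted overnight. Acute toxic-class testing followed OECD 423. Deaths and signs of toxicity were recorded after dosing to estimate the median lethal dose.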

[1] = tested on: MES-induced seizure in albino mice; assay: Maximum electroshock; settings: i.p. in mice, 4.0 h; doses 30, 100, 300 mg/kg
How it was run: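 Albino mice, fasted overnight, received test compound i.p. in PEG-200 at 30, 100 and 300 mg/kg. Electroshock was 60-cycle alternating current, 50 mA for 0.25 s, delivered via ear-clip electrodes, with testing at 0.5 and 4 h after dosing. Protection meant abolition of hind limb tonic extension. The minimum dose protecting more than half of animals (n = 5) was recorded.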

[2] = tested on: scPTZ-induced seizure in albino mice; assay: Subcutaneous pentylenetetrazole; settings: Mus musculus, ip, 4 h, read-out: scPTZ minimum dose for antiepileptic potential
How it was run: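 Overnight-fasted albino mice were dosed i.p. with test compound in PEG-200 at 30, 100 and 300 mg/kg and observed at 0.5 and 4 h. Pentylenetetrazole was injected subcutaneously in the posterior midline. Protection meant no clonic spasm episode lasting 5 s, n = 5 per group. The minimum protective dose was reported.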

[3] = 100 mg/kg, after a few minutes of administration

| Compound | % reduction in locomotor activity (mice; 4 mg/kg (intraperitoneally)) [%] | locomotor activity score, after treatment means ± SEM (mice; 4 mg/kg (intraperitoneally)) | neurotoxicity minimum dose (albino mice; 0.5 h) [mg/kg] | neurotoxicity minimum dose (albino mice; 4.0 h) [mg/kg] | number of animals dead/tot number of animals tested (Swiss albino mice; dosage 5 mg/kg) | number of animals dead/tot number of animals tested (Swiss albino mice; dosage 30 mg/kg) | number of animals dead/tot number of animals tested (Swiss albino mice; dosage 100 mg/kg) | number of animals dead/tot number of animals tested (Swiss albino mice; dosage 300 mg/kg) | acute toxicity observation (Swiss albino mice; 300 mg/kg body weight, 24 h) | HLTE (MES) minimum dose for antiepileptic potential [1] | acute toxicity observation (Swiss albino mice; [3]) | minimal effective dose [2] [mg/kg] | neurotoxicity (in words) (albino mice) | depressant effect (in words) (mice) | % reduction in locomotor activity (mice; dose 100 mg/kg) [%] | locomotor activity score, after treatment means ± SEM (mice; dose 100 mg/kg) |
| --- | --- | --- | --- | --- | --- | --- | --- | --- | --- | --- | --- | --- | --- | --- | --- | --- |
| CN1C(=O)CN=C(c2ccccc2)c2cc(Cl)ccc21 [diazepam, reference compound] | 80.4 | 74.6 ± 2.65 |  |  |  |  |  |  |  |  |  |  |  |  |  |  |
| O=C1NC(=O)C(c2ccccc2)(c2ccccc2)N1 [phenytoin, reference compound] |  |  | 100 | 100 | 0/3 | 0/3 | 0/3 | 0/3 |  |  |  |  |  |  |  |  |
| COc1ccc(-c2nc3ccccc3s2)cc1OCc1nnc(C(c2ccccc2)c2ccccc2)o1 [6i, 2-[3-(5-Benzhydryl-[1,3,4]oxadiazol-2-ylmethoxy)-4-methoxy-phenyl]-benzothiazole] |  |  |  |  | 0/3 | 0/3 | 0/3 | 1/3 | mortality with involuntary movements |  |  |  |  |  |  |  |
| COc1ccc(-c2nc3ccccc3s2)cc1OCc1nnc(-c2c(C)cccc2C)o1 [6k, 2-{3-[5-(2,6-Dimethylphenyl)-[1,3,4]oxadiazol-2-ylmethoxy]-4-methoxy-phenyl}-benzothiazole] |  |  |  |  | 0/3 | 0/3 | 0/3 | 1/3 | mortality with involuntary movements |  |  |  |  |  |  |  |
| COc1ccc(-c2nc3ccccc3s2)cc1OCc1nnc(-c2ccc(Br)cc2)o1 [6c, 2-{3-[5-(4-Bromo-phenyl)-[1,3,4]oxadiazol-2-ylmethoxy]-4-methoxy-phenyl}-benzothiazole] |  |  | 300 | 300 | 0/3 | 0/3 | 1/3 | 2/3 | mortality with involuntary movements | failed to exhibit activity | slight spasmodic behavior |  |  |  |  |  |
| CCC1(c2ccccc2)C(=O)NC(=O)NC1=O [phenobarbital, reference compound] |  |  | 100 | 300 | 0/3 | 0/3 | 0/3 | 0/3 |  |  |  | 100 |  |  |  |  |
| COc1ccc(-c2nc3ccccc3s2)cc1OCc1nnc(-c2cc([N+](=O)[O-])cc([N+](=O)[O-])c2O)o1 [6j, 2-[5-(5-Benzothiazol-2-yl-2-methoxy-phenoxymethyl)-[1,3,4]oxadiazol-2-yl]-4,6-dinitro-phenol] |  |  |  |  | 0/3 | 0/3 | 0/3 | 0/3 |  |  |  |  | no neurotoxicity | not depressants | 0.48 | 368.8 ± 2.63^ns |
| COc1ccc(-c2nc3ccccc3s2)cc1OCc1nnc(-c2ccccc2)o1 [6d, 2-[4-Methoxy-3-(5-phenyl-[1,3,4]oxadiazol-2-ylmethoxy)-phenyl]-benzothiazole] |  |  |  |  | 0/3 | 0/3 | 0/3 | 2/3 | mortality with involuntary movements |  |  |  |  |  |  |  |
| COc1ccc(-c2nc3ccccc3s2)cc1OCc1nnc(-c2c(OC)cccc2OC)o1 [6n, 2-{3-[5-(2,6-Dimethoxyphenyl)-[1,3,4]oxadiazol-2-ylmethoxy]-4-methoxy-phenyl}benzothiazole] |  |  |  |  | 0/3 | 0/3 | 0/3 | 0/3 |  |  |  |  |  |  |  |  |
| COc1ccc(-c2nc3ccccc3s2)cc1OCc1nnc(-c2ccc(N(C)C)cc2)o1 [6m, {4-[5-(5-Benzothiazol-2-yl-2-methoxy-phenoxymethyl)-[1,3,4]oxadiazol-2-yl]-phenyl}-dimethylamine] |  |  |  |  | 0/3 | 0/3 | 0/3 | 0/3 |  | failed to exhibit activity |  |  |  |  |  |  |
| COc1ccc(-c2nc3ccccc3s2)cc1OCc1nnc(Cc2ccccc2)o1 [6e, 2-[3-(5-Benzyl-[1,3,4]oxadiazol-2-ylmethoxy)-4-methoxy-phenyl]-benzothiazole] |  |  |  |  | 0/3 | 0/3 | 1/3 | 1/3 | mortality with involuntary movements |  | slight spasmodic behavior |  |  |  |  |  |
| COc1ccc(-c2nc3ccccc3s2)cc1OCc1nnc(-c2ccc(N)cc2)o1 [6a, 4-[5-(5-Benzothiazol-2-yl-2-methoxy-phenoxymethyl)-[1,3,4]oxadiazol-2-yl]-phenylamine] |  |  |  |  | 0/3 | 0/3 | 0/3 | 0/3 |  |  |  |  |  |  |  |  |
| COc1ccc(-c2nc3ccccc3s2)cc1OCc1nnc(-c2ccc(Cl)cc2)o1 [6g, 2-{3-[5-(4-Chloro-phenyl)-[1,3,4]oxadiazol-2-ylmethoxy]-4-methoxy-phenyl}-benzothiazole] |  |  |  |  | 0/3 | 0/3 | 0/3 | 1/3 | mortality with involuntary movements |  |  |  |  |  |  |  |
| COc1ccc(-c2nc3ccccc3s2)cc1OCc1nnc(-c2ccc(O)cc2)o1 [6l, 4-[5-(5-Benzothiazol-2-yl-2-methoxy-phenoxymethyl)-[1,3,4]oxadiazol-2-yl]-phenol] |  |  |  |  | 0/3 | 0/3 | 0/3 | 0/3 |  |  |  |  | no neurotoxicity | not depressants | 0.73 | 375.8 ± 3.65^ns |
| COc1ccc(-c2nc3ccccc3s2)cc1OCc1nnc(-c2ccc([N+](=O)[O-])cc2)o1 [6h, 2-{4-Methoxy-3-[5-(4-nitro-phenyl)-[1,3,4]oxadiazol-2-ylmethoxy]-phenyl}-benzothiazole] |  |  |  |  | 0/3 | 0/3 | 0/3 | 0/3 |  |  |  |  | no neurotoxicity | not depressants | 0.37 | 373.4 ± 3.85^ns |
| COc1ccc(-c2nnc(COc3cc(-c4nc5ccccc5s4)ccc3OC)o2)cc1 [6b, 2-{4-Methoxy-3-[5-(4-methoxy-phenyl)-[1,3,4]oxadiazol-2-ylmethoxy]-phenyl}-benzothiazole] |  |  |  |  | 0/3 | 0/3 | 0/3 | 0/3 |  | failed to exhibit activity |  |  |  |  |  |  |
